Assays:
[1] = target: T1, 5-hydroxytryptamine receptor 1A (Rattus norvegicus, UniProt P19327); experiment: Concentration of compound required to inhibit cortical 5-hydroxytryptamine 1A receptor binding sites in rat brain was evaluated; assay type: tissue-based
T1 sequence (P19327 whole entry): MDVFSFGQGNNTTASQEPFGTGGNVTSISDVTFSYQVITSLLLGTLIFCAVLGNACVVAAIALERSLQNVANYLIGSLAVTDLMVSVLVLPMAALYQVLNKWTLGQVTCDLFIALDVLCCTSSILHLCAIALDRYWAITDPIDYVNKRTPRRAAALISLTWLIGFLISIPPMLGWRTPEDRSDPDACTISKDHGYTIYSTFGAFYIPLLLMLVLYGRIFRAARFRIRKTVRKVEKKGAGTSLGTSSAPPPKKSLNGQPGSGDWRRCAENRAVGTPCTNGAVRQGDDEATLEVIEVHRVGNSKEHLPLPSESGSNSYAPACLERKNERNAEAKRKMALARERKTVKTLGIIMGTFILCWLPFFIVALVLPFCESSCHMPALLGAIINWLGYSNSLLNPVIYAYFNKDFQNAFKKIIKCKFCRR

[2] = target: T2, Tryptophan 5-hydroxylase 1 (Rattus norvegicus) (UniProt P09810); experiment: Compound was tested for its effect on NSD 1015 induced accumulation of 5-HTP(ng/g) in rats in corpus striatum at a dosage of 10 umol/kg; assay type: functional
T2 sequence (whole entry): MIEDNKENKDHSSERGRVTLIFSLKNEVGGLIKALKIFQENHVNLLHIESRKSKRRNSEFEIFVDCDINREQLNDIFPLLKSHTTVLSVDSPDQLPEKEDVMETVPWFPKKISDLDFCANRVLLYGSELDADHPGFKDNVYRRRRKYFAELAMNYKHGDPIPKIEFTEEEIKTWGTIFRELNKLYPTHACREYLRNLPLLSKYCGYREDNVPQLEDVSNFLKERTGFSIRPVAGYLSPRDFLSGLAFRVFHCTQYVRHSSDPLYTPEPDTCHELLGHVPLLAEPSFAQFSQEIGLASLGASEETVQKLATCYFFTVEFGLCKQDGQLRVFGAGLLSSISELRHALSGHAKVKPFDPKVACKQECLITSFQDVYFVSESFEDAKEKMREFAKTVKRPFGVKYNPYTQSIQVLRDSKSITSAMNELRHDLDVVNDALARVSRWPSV
Summary of the method: (§1)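 Rats given test drug s.c. in the neck as hydrochloride (5 mL/kg), not reserpine-pretreated; 30 min later NSD 1015 (60 mg/kg, i.e. 287 μmol/kg sc), killed 30 min after that. Brain regions dissected. 5-HTP measured by ion-pair reversed-phase HPLC with electrochemical detection. Mean ± SEM, n = 15 controls, 3–5 per dose; ANOVA with Dunnett's t test vs controls.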

[3] = tested on: Rattus norvegicus; experiment: No of rats exhibiting 5-HT motor syndrome tested in reserpinized rats at a subcutaneous dose of 10 umol/kg; 0 rats out of 2 showed activity; assay type: functional
[4] = target: T2, Tryptophan 5-hydroxylase 1 (Rattus norvegicus); experiment: Compound was tested for its effect on NSD 1015 induced accumulation of 5-HTP(ng/g) in rats in corpus striatum at a dosage of 100 umol/kg; assay type: functional, tissue-based; summary of the method: as §1
[5] = tested on: Rattus norvegicus; experiment: No of rats exhibiting 5-HT motor syndrome tested in reserpinized rats at a subcutaneous dose of 100 umol/kg; 4 rats out of 4 showed activity; assay type: functional
[6] = tested on: Rattus norvegicus; experiment: No of rats exhibiting 5-HT motor syndrome tested in reserpinized rats at a subcutaneous dose of 32 umol/kg; 0 rats out of 4 showed activity; assay type: functional
[7] = target: T2, Tryptophan 5-hydroxylase 1 (Rattus norvegicus); experiment: Compound was tested for its effect on NSD 1015 induced accumulation of 5-HTP(ng/g) in rats in limbic system at a dosage of 3.2 umol/kg; assay type: functional, tissue-based; summary of the method: as §1
[8] = target: T2, Tryptophan 5-hydroxylase 1 (Rattus norvegicus); experiment: Approximate dose levels for a half maximal reduction of 5-HTP levels; assay type: functional; summary of the method: as §1
[9] = target: T2, Tryptophan 5-hydroxylase 1 (Rattus norvegicus); experiment: Compound was tested for its effect on NSD 1015 induced accumulation of 5-HTP(ng/g) in rats in limbic system at a dosage of 10 umol/kg; assay type: functional, tissue-based; summary of the method: as §1
[10] = target: T2, Tryptophan 5-hydroxylase 1 (Rattus norvegicus); experiment: Compound was tested for its effect on NSD 1015 induced accumulation of 5-HTP in rats in corpus striatum at a dosage of 3.2 umol/kg; assay type: functional; summary of the method: as §1
[11] = target: T2, Tryptophan 5-hydroxylase 1 (Rattus norvegicus); experiment: Compound was tested for its effect on NSD 1015 induced accumulation of 5-HTP(ng/g) in rats in limbic system at a dosage of 100 umol/kg; assay type: functional, tissue-based; summary of the method: as §1
[12] = target: T2, Tryptophan 5-hydroxylase 1 (Rattus norvegicus); experiment: Compound was tested for its effect on NSD 1015 induced accumulation of 5-HTP(ng/g) in rats in corpus striatum at a dosage of 32 umol/kg; assay type: functional, tissue-based; summary of the method: as §1
[13] = target: T2, Tryptophan 5-hydroxylase 1 (Rattus norvegicus); experiment: Compound was tested for its effect on NSD 1015 induced accumulation of 5-HTP(ng/g) in rats in limbic system at a dosage of 32 umol/kg; assay type: functional, tissue-based; summary of the method: as §1
[14] = target: T2, Tryptophan 5-hydroxylase 1 (Rattus norvegicus); experiment: Compound was tested for its effect on NSD 1015 induced accumulation of 5-HTP(ng/g) in rats in limbic system at a dosage of 0.32 umol/kg; assay type: functional, tissue-based; summary of the method: as §1
[15] = tested on: Rattus norvegicus; experiment: No of rats exhibiting 5-HT motor syndrome tested in reserpinized rats at a subcutaneous dose of 0.32 umol/kg; 4 rats out of 4 showd activity; assay type: functional
[16] = tested on: Rattus norvegicus; experiment: No of rats exhibiting 5-HT motor syndrome tested in reserpinized rats at a subcutaneous dose of a. 0.1 umol/kg; 0 rats out of 4 showed activity; assay type: functional
[17] = target: T2, Tryptophan 5-hydroxylase 1 (Rattus norvegicus); experiment: Compound was tested for its effect on NSD 1015 induced accumulation of 5-HTP(ng/g) in rats in corpus striatum at a dosage of 0.032 umol/kg; assay type: functional; summary of the method: as §1
[18] = target: T2, Tryptophan 5-hydroxylase 1 (Rattus norvegicus); experiment: Compound was tested for its effect on NSD 1015 induced accumulation of 5-HTP(ng/g) in rats in corpus striatum at a dosage of 1.0 umol/kg; assay type: functional; summary of the method: as §1
[19] = tested on: Rattus norvegicus; experiment: No of rats exhibiting 5-HT motor syndrome tested in reserpinized rats at a subcutaneous dose of 1.0 umol/kg; 3 rats out of 3 showed activity; assay type: functional
[20] = target: T2, Tryptophan 5-hydroxylase 1 (Rattus norvegicus); experiment: Compound was tested for its effect on NSD 1015 induced accumulation of 5-HTP in rats corpus striatum at a dosage of 0.10 umol/kg; assay type: functional, tissue-based; summary of the method: as §1
[21] = target: T2, Tryptophan 5-hydroxylase 1 (Rattus norvegicus); experiment: Compound was tested for its effect on NSD 1015 induced accumulation of 5-HTP(ng/g) in rats in limbic system at a dosage of 0.032 umol/kg; assay type: functional; summary of the method: as §1
[22] = target: T2, Tryptophan 5-hydroxylase 1 (Rattus norvegicus); experiment: Compound was tested for its effect on NSD 1015 induced accumulation of 5-HTP(ng/g) in rats in limbic system at a dosage of 1.0 umol/kg; assay type: functional, tissue-based; summary of the method: as §1
[23] = target: T2, Tryptophan 5-hydroxylase 1 (Rattus norvegicus); experiment: Compound was tested for its effect on NSD 1015 induced accumulation of 5-HTP in rats in corpus striatum at a dosage of 0.32 umol/kg; assay type: functional, tissue-based; summary of the method: as §1
[24] = target: T2, Tryptophan 5-hydroxylase 1 (Rattus norvegicus); experiment: Compound was tested for its effect on NSD 1015 induced accumulation of 5-HTP(ng/g) in rats in limbic system at a dosage of 0.10 umol/kg; assay type: functional, tissue-based; summary of the method: as §1
[25] = tested on: Rattus norvegicus; experiment: No of rats exhibiting 5-HT motor syndrome tested in reserpinized rats at a subcutaneous dose of 32 umol/kg; 4 rats out of 4 showed activity; assay type: functional
[26] = tested on: Rattus norvegicus; experiment: No of rats exhibiting 5-HT motor syndrome tested in reserpinized rats at a subcutaneous dose of 10 umol/kg; 0 rats out of 4 showed activity; assay type: functional
[27] = tested on: Rattus norvegicus; experiment: No of rats exhibiting 5-HT motor syndrome tested in reserpinized rats at a subcutaneous dose of 0.32 umol/kg; 4 rats out of 4 showed activity; assay type: functional
[28] = tested on: Rattus norvegicus; experiment: No of rats exhibiting 5-HT motor syndrome tested in reserpinized rats at a subcutaneous dose of 1.0 umol/kg; 4 rats out of 5 showed activity; assay type: functional
[29] = tested on: Rattus norvegicus; experiment: No of rats exhibiting 5-HT motor syndrome tested in reserpinized rats at a subcutaneous dose of 0.32 umol/kg; 0 rats out of 5 showed activity; assay type: functional
[30] = target: T2, Tryptophan 5-hydroxylase 1 (Rattus norvegicus); experiment: Compound was tested for its effect on NSD 1015 induced accumulation of 5-HTP(ng/g) in rats in corpus striatum at a dosage of 3.2 umol/kg; assay type: functional; summary of the method: as §1
[31] = tested on: Rattus norvegicus; experiment: No of rats exhibiting 5-HT motor syndrome tested in reserpinized rats at a subcutaneous dose of 3.2 umol/kg; 0 rats out of 3 showed activity; assay type: functional
[32] = target: T2, Tryptophan 5-hydroxylase 1 (Rattus norvegicus); experiment: Compound was tested for its effect on NSD 1015 induced accumulation of 5-HTP in rats corpus striatum at a dosage of 10 umol/kg; assay type: functional, tissue-based; summary of the method: as §1
[33] = target: T2, Tryptophan 5-hydroxylase 1 (Rattus norvegicus); experiment: Compound was tested for its effect on NSD 1015 induced accumulation of 5-HTP in rats in corpus striatum at a dosage of 32 umol/kg; assay type: functional, tissue-based; summary of the method: as §1
[34] = tested on: Rattus norvegicus; experiment: No of rats exhibiting 5-HT motor syndrome tested in reserpinized rats at a subcutaneous dose of 10 umol/kg; 0 rats out of 3 showed activity; assay type: functional
[35] = tested on: Rattus norvegicus; experiment: No of rats exhibiting 5-HT motor syndrome tested in reserpinized rats at a subcutaneous dose of 10 umol/kg; 4 rats out of 5 showed activity; assay type: functional
[36] = tested on: Rattus norvegicus; experiment: No of rats exhibiting 5-HT motor syndrome tested in reserpinized rats at a subcutaneous dose of 3.2 umol/kg; 0 rats out of 5 showed activity; assay type: functional
[37] = tested on: Rattus norvegicus; experiment: No of rats exhibiting 5-HT motor syndrome tested in reserpinized rats at a subcutaneous dose of 1.0 umol/kg; o rats out of 3 showed activity; assay type: functional
[38] = tested on: Rattus norvegicus; experiment: No of rats exhibiting 5-HT motor syndrome rats tested in reserpinized rats at a subcutaneous dose of 10 umol/kg; 4 rats out of 4; assay type: functional
[39] = tested on: Rattus norvegicus; experiment: No of rats exhibiting 5-HT motor syndrome rats tested in reserpinized rats at a subcutaneous dose of 32 umol/kg; 3 rats out of 3; assay type: functional
[40] = tested on: Rattus norvegicus; experiment: Number of rats exhibiting 5-HT motor syndrome in reserpinized rats at a subcutaneous dose of 1.0 umol/kg; 0 rats out of 3 showed activity; assay type: functional
[41] = tested on: Rattus norvegicus; experiment: No of rats exhibiting 5-HT motor syndrome tested in reserpinized rats at a subcutaneous dose of 3.2 umol/kg; 0 rats out of 4 showed activity; assay type: functional
[42] = target: T2, Tryptophan 5-hydroxylase 1 (Rattus norvegicus); experiment: Compound was tested for its effects on NSD 1015 induced accumulation of 5-HTP(ng/g) in rats in limbic system at a dosage of 0.10 umol/kg; assay type: functional, tissue-based; summary of the method: as §1

Compound	IC50 [1] [nM]	Activity [2] [ng/g]	Activity [7] [ng/g]	ED50 [8] [µmol/kg]	Activity [9] [ng/g]	Activity [12] [ng/g]	Activity [13] [ng/g]	Activity [14] [ng/g]	Activity [17] [ng/g]	Activity [18] [ng/g]	Activity [20] [ng/g]	Activity [21] [ng/g]	Activity [22] [ng/g]	Activity [23] [ng/g]	Activity [24] [ng/g]	Activity [30] [ng/g]	other results
CN(C)[C@H]1CCc2cccc(O)c2C1	675	69	178	20	162	66	128										Activity [3]: 0; Activity [4]: 45 ng/g; Activity [5]: 4; Activity [6]: 0; Activity [10]: 107 ng/g; Activity [11]: 85 ng/g
CCN(CC)[C@@H]1CCc2cccc(O)c2C1	9.65			0.05				70	87	47	68	131	72	50	110		Activity [15]: 4; Activity [16]: 0; Activity [19]: 3
CCCCN(CCCC)[C@@H]1CCc2cccc(O)c2C1	109	80		20	145	63	106										Activity [25]: 4; Activity [26]: 0
CCCN(CCC)[C@@H]1CCc2cccc(O)c2C1				0.1				86	87		78	163		52	119		Activity [16]: 0; Activity [27]: 4
CCCN(CCC)[C@H]1CCc2cccc(O)c2C1				0.2				114	95	53	94	157	75	61	154		Activity [28]: 4; Activity [29]: 0
CCCCN(CCCC)[C@H]1CCc2cccc(O)c2C1	46.2		168	5	95		112									90	Activity [25]: 4; Activity [31]: 0; Activity [32]: 52 ng/g; Activity [33]: 45 ng/g; Activity [34]: 0
CCN(CC)[C@H]1CCc2cccc(O)c2C1	114	55	107	3	86	46	74			85			135			74	Activity [35]: 4; Activity [36]: 0; Activity [37]: 0
CN(C)[C@@H]1CCc2cccc(O)c2C1	75	44	90	1	89			130		76	88		110	79		67	Activity [38]: 4; Activity [39]: 3; Activity [40]: 0; Activity [41]: 0; Activity [42]: 172 ng/g

— ChEMBL document CHEMBL1124440, “Resolved N,N-dialkylated 2-amino-8-hydroxytetralins: stereoselective interactions with 5-HT1A receptors in the brain” (J Med Chem, 1989)
